High-throughput results: PubChem BioAssay, several laboratories
Compounds with a hit are over-represented: about 3.9% of the library has one in this group of screens.
HSF1 activator: increases HSF-1 driven luciferase reporter signal | NIH3T3-HGL HSF-1 luciferase reporter, MG132, 8 h; 100% = twice DMSO control signal | AID 504408 | activation, % at 9 µM | 300,000 tested, 1.7% active;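 active means mean replicate activation of at least 50% with a set share of replicates each reaching 50%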
core dimer inh: blocks dimerization of HCV core protein | TR-FRET GST/Flag-core106 dimerization, 1536-well | inhibition, % at 5 µM | 300,000 tested, 0.33% active | AID 1899;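 active means inhibition above the mean of all tested compounds plus 3 SD, set per screening campaign, cut at about 45% in these data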
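test system = GST/Flag-tagged HCV core106 proteins | probe or stimulus = Eu donor and XL665 acceptor anti-tag antibodies | times = compound-protein-antibody incubation 4 h at 22.5 °C | signal = TR-FRET, excitation 340 nm, emission 617 and 671 nm | measure = percent inhibition of core106 dimerization signal | controls = wells lacking GST-core106 and wells with excess unlabelled core106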
HCV NS3 hel inh: HCV NS3 helicase inhibition; NS3 helicase DNA unwinding, Cy5 molecular beacon fluorescence; inhibition, % at 10.9 µM; 290,000 tested, 0.56% active;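 active means inhibition above the mean of all tested compounds plus 3 SD, set per campaign, cut at about 35% in these data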
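System: NS3 helicase fragment of HCV / Schedule: 1 h at 25 °C / Control set: DMSO alone as 0% and 110 µM thioflavine S as 100% / Reagent: Cy5/quencher beacon DNA duplex and ATP to start / Technique: Cy5 fluorescence / Replication: singlicate / Evaluation: % inhibition of end-to-start signal ratio versus controls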
HSF1 inh: HSF1 inhibition; NIH3T3-HGL HSE-luciferase, MG132-induced, luminescence 8 h; hits give low values; activity change, negative = inhibition, % at 7.5 µM (by protocol); 300,000 tested, 0.77% active; AID 2098;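 active means more than half of replicate wells show activity change below -50%, luminescence cut by over half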;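 further: luciferase reports HSF-1 transcriptional activity via heat shock element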
HSP90 refold inh: inhibitors of HSP90 luciferase refolding in rabbit reticulocyte lysate; luciferase refolding luminescence, 3 h; inhibition, % at 5.6 µM; 290,000 tested, 0.91% active; AID 1789;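 active means inhibition above the screen-wide mean plus 3 SD, computed separately per campaign, cut at about 16% in these data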;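 further: inhibitors lower the luminescence because luciferase stays unfolded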
FID counter: fluorescent intercalator displacement, NS3 helicase counter-screen; 290,000 tested, 0.17% active; DNA fluorescent intercalator displacement, fluorescence; inhibition, % at 7.9 µM; AID 1845; in the data active means inhibition above about 37%;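 further: higher means more ethidium bromide displaced from hairpin DNA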
Each line names hits and unclear results; the compound was inactive in the other large screens.

O=S(=O)(c1cccc(F)c1)N1CCN(C(=S)NCc2ccccc2)CC1	none
CCC(C)NCC(=O)Nc1ccc(S(N)(=O)=O)cc1 (centres undefined)	none
CC1Nc2ccccc2C(=O)N1NS(=O)(=O)c1ccccc1 (centres undefined)	none
COc1ccc(CN=C(N)N=C(N)N)cc1Cl	none
O=C1NC(c2ccc(Br)cc2)Oc2ccccc21 (centres undefined)	none
CCOC(=O)c1ccc(NC(=O)NS(=O)(=O)c2ccc(C)cc2)cc1	HSF1 inh -58
O=C(CSc1nc2scc(-c3ccccc3)c2c(=O)[nH]1)N1CCOCC1	none
COc1ccc(NC(=O)c2cc(-c3cc(Cl)ccc3O)n[nH]2)c(OC)c1	HSF1 inh -81.5
CC(=O)Oc1ccc(OC(C)=O)c(SCCCCCCl)c1	HSF1 inh -95.7 (no result: core dimer inh)
CCOC(=O)c1c(NC(C)=O)sc2c(O)c(CN3CCN(CC)CC3)ccc12	HSF1 activator 112.5
CC1(C)CC(=O)c2c(O)cc(OCC(=O)Nc3ccc(CCO)cc3)cc2O1	none
COc1ccccc1CNC(=O)C1CCN(S(=O)(=O)c2cccc([N+](=O)[O-])c2)CC1	none
CCOc1ccc(NS(=O)(=O)c2ccc(C(=O)N(C)CC(=O)Nc3ccc(C)cc3)cc2)cc1	HSF1 activator 59 (no result: HCV NS3 hel inh, HSP90 refold inh, FID counter)
ClC(Cl)(Cl)c1nc2ccccc2n2nncc12	HSF1 activator 208
O=C(O)c1ccc(Nc2cnc3ccccc3n2)cc1	none
O=C(CN1C(=O)CC(c2ccccc2)=Nc2ccccc21)NCc1ccco1	HSF1 activator 71.1
COc1ccc(CCNS(=O)(=O)c2cn(C)c(=O)n(C)c2=O)cc1OC	none
COC(=O)c1cn(NC(=O)C2CCC(C)CC2)c(=O)c2ccccc12 (centres undefined)	HSF1 activator 81
COc1ccc(CCNC(=O)c2cccs2)cc1	none
CC1CN(C(=O)c2ccc(OC3CCN(Cc4ccccn4)CC3)cc2)CCN1C (centres undefined)	none
CC(C)(C)c1ccc(/C=C(\C#N)C(=O)Nc2ccccn2)cc1	HSF1 inh -59.1
N#C/C(=C\c1cccc(Br)c1)C(=O)N1CCCCC1	HSP90 refold inh 17
CN1CCN(c2ccccc2NC(=S)NC(=O)c2cc3ccccc3o2)CC1	none
Fc1cccc(Nc2ncnc3c2cnn3-c2ccccc2)c1	HSF1 activator 53.4 (no result: HCV NS3 hel inh, HSP90 refold inh, FID counter)
CC(Sc1nncs1)C(=O)NCC(=O)Nc1ccc(F)c(F)c1F (centres undefined)	none
CC(C)(C)c1[nH]ncc1[N+](=O)[O-]	HSF1 activator 52.2
CCS(=O)(=O)N1Cc2ccccc2CC1C(=O)Nc1ccc(F)c(F)c1 (centres undefined)	HSF1 activator 59.5
CC(=O)Nc1ccc2c(c1)OCCO2	none
COC(=O)c1ccc(N(CC(=O)NC2CCCCC2)C(=O)CNC(=O)c2ccco2)cc1	HSF1 activator 71.0
COc1cc(/C=C(/C(=O)c2cccs2)c2nc3ccccc3[nH]2)ccc1O	HSF1 activator 82.0
CN(CC(=O)NCc1ccccc1)S(=O)(=O)c1ccc2c(c1)CCC(=O)N2	none
O=C(Nc1nc2ccccc2[nH]1)c1ccc([N+](=O)[O-])cc1	HSF1 activator 61
NC(=O)CSC1=N/C(=C\c2ccco2)C(=O)N1c1ccc(OC(F)F)cc1	HSF1 activator 72.3
O=C(CSc1cccs1)Nc1cccc2ccccc12	HSF1 activator 63
CC(=O)N(Cc1cc2c(C)cc(C)cc2[nH]c1=O)C1CCCCC1	none
O=C(CCNS(=O)(=O)c1ccccc1)Nc1ccccc1	none
O=C(c1ccco1)N1CCN(c2ccc(Cl)cc2)CC1	HSF1 activator 70.5
COc1ccc(N2Cc3ccccc3C2=O)cc1	HSF1 activator 54
O=C(c1ccco1)N1CCN(c2ccc(Cl)c(Cl)c2)CC1	HSF1 activator 99.0
N#Cc1ccccc1COC(=O)c1cc(=O)c2ccccc2o1	HSF1 activator 62.6
O=C(c1ccco1)N1CCN(c2ncnc3c(-c4ccccc4)nsc23)CC1	HSF1 activator 50.9
O=C(N/N=C/C=C\c1ccccc1[N+](=O)[O-])c1cc(-c2ccc3ccccc3c2)n[nH]1	HSF1 activator 64.0 (no result: core dimer inh)
CCCCCCCN(C(=O)CCl)c1ccccc1C	HSF1 activator 94
